Assay results as given in PubChem BioAssay AID488828 (Molecular Libraries Program, Specialized Chemistry Center, …, 2010).
The source made the active and inactive calls.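 How the source made its calls: active means IC50 at or below 10 µM; inactive means the rest.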

Target: Transitional endoplasmic reticulum ATPase (Homo sapiens) (UniProt P55072)
Assay: inhibition of purified VCP ATP hydrolysis – biochemical, hit optimization round 2, SAR follow-up (AID 488828)
Details: purified p97 ATPase, Kinase-Glo ATP luminescence
Method in brief: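 Test system: Purified human p97 (valosin-containing protein) ATPase | Technique: Kinase-Glo Plus luminescence of residual ATP | Timing: 10 min room-temperature enzyme–compound preincubation, 30 min 37 °C ATP reaction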

Transitional endoplasmic reticulum ATPase (Homo sapiens), sequence (P55072 whole entry, looked up): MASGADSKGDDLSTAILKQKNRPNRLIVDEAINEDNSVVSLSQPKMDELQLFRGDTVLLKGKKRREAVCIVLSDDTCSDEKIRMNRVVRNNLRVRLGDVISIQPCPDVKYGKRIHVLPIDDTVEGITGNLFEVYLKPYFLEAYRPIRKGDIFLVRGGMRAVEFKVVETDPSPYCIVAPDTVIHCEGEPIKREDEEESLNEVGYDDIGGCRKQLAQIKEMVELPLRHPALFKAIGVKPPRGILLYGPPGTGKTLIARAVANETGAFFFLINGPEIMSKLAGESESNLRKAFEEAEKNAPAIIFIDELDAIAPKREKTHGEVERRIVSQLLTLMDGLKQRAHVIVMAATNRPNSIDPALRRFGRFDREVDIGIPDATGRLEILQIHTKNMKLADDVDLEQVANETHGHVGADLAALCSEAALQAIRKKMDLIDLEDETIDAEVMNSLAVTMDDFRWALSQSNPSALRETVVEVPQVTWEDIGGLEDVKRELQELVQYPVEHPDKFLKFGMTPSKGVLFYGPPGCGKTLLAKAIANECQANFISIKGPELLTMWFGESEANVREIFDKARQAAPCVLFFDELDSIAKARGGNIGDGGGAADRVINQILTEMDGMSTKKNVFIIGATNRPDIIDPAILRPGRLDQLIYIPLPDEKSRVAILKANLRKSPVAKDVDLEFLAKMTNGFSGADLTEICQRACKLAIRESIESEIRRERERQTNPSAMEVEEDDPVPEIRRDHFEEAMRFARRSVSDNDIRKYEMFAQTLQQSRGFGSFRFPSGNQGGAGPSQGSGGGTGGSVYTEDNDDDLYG

Row | Compound | IC50 | inhibition (at 30 µM (top of the series))
1 | Clc1nc(NCc2ccc(Br)cc2)c2ccccc2n1 | > 30 µM (inactive) | –
2 | COc1ccc(C)cc1NC(=O)c1[nH]c(C)c(C(C)=O)c1C | > 30 µM (inactive) | –
3 | c1ccc(CNc2nc(N3CCCc4ccccc43)nc3ccccc23)cc1 | 4.4 µM | –
4 | Cc1ccc(Cl)cc1Nc1nc(NCc2ccccc2)c2ccccc2n1 | 0.8 µM | –
5 | c1ccc(CNc2nc(N3CCNc4ccccc43)nc3ccccc23)cc1 | 0.4 µM | –
6 | Fc1ccc2c(NCc3ccccc3)nc(NCc3ccccc3)nc2c1 | 2.6 µM | –
7 | Fc1cccc2c(NCc3ccccc3)nc(NCc3ccccc3)nc12 | 3.1 µM | –
8 | Fc1cccc2nc(NCc3ccccc3)nc(NCc3ccccc3)c12 | 1.2 µM | –
9 | Fc1cccc(CNc2nc(Cl)nc3ccccc23)c1 | > 30 µM (inactive) | –
10 | Brc1cccc2c(NCc3ccccc3)nc(NCc3ccccc3)nc12 | 3.3 µM | –
11 | COc1cccc(CNc2nc(Cl)nc3ccccc23)c1 | > 30 µM (inactive) | –
12 | Cc1ccc(CNc2nc(Cl)nc3ccccc23)cc1 | > 30 µM (inactive) | –
13 | CC(C)n1c2ccccc2c2nnc(SCC(=O)OCN3C(=O)c4ccccc4C3=O)nc21 | > 30 µM (inactive) | –
14 | N#Cc1ccc2c(NCc3ccccc3)nc(NCc3ccccc3)nc2c1 | inactive | –
15 | Brc1ccc2c(NCc3ccccc3)nc(NCc3ccccc3)nc2c1 | inactive | –
16 | Cc1c(Cl)cccc1Nc1nc(NCc2ccccc2)c2ccccc2n1 | 0.7 µM | –
17 | Fc1ccc(CNc2nc(Nc3cccc(Cl)c3)nc3ccccc23)cc1 | 1.5 µM | –
18 | Ic1cccc(Nc2nc(NCc3ccccc3)c3ccccc3n2)c1 | 5.2 µM | –
19 | Cc1cccc(CNc2nc(Nc3cccc(Cl)c3)nc3ccccc23)c1 | 2.3 µM | –
20 | COc1ccccc1CNc1nc(Cl)nc2ccccc12 | > 30 µM (inactive) | –
21 | Clc1nc(NCc2ccccc2Br)c2ccccc2n1 | > 30 µM (inactive) | –

Row | Compound | IC50 | inhibition (at 30 µM (top of the series))
22 | Clc1cccc(Nc2nc(NCc3ccc(Br)cc3)c3ccccc3n2)c1 | 7.4 µM | –
23 | Clc1nc(NCc2ccccc2Cl)c2ccccc2n1 | > 30 µM (inactive) | –
24 | Clc1ccc2c(NCc3ccccc3)nc(NCc3ccccc3)nc2c1 | 5.5 µM | –
25 | COc1cccc2c(NCc3ccccc3)nc(NCc3ccccc3)nc12 | 0.6 µM | –
26 | O=C1C(C=NCC2CCCO2)=C(O)c2ccccc21 (stereo unspecified) | > 30 µM (inactive) | –
27 | COc1ccc(CNc2nc(Nc3cccc(Cl)c3)nc3ccccc23)cc1 | 2.3 µM | –
28 | CC(C)(C)NC(=O)Nc1ccc2nccnc2c1 | > 30 µM (inactive) | –
29 | Fc1cccc(CNc2nc(Nc3cccc(Cl)c3)nc3ccccc23)c1 | 1.2 µM | –
30 | Cc1c(F)cccc1Nc1nc(NCc2ccccc2)c2ccccc2n1 | 0.9 µM | –
31 | Cc1ccccc1CNc1nc(Cl)nc2ccccc12 | > 30 µM (inactive) | –
32 | COc1cccc(CNc2nc(Nc3cccc(Cl)c3)nc3ccccc23)c1 | 1 µM | –
33 | FC(F)(F)c1ccc2c(NCc3ccccc3)nc(NCc3ccccc3)nc2c1 | 9.1 µM | –
34 | COc1ccc(Nc2nc(Nc3ccc(OC)cc3)c3ccccc3n2)cc1 | inactive | –
35 | Clc1nc(NCc2cccc(Br)c2)c2ccccc2n1 | > 30 µM (inactive) | –
36 | c1ccc(Nc2nc(Nc3ccccc3)c3ccccc3n2)cc1 | 2.6 µM | –
37 | Fc1ccccc1-c1nc(NCc2ccccc2)c2ccccc2n1 | 1.1 µM | –
38 | COc1c(Cl)cccc1Nc1nc(NCc2ccccc2)c2ccccc2n1 | 0.9 µM | –
39 | Clc1cccc(CNc2nc(Nc3cccc(Cl)c3)nc3ccccc23)c1 | 5 µM | –
40 | O=C(NCc1ccco1)c1cc(S(=O)(=O)N2CCOCC2)ccc1Cl | > 30 µM (inactive) | –
41 | O=C(C1CCCN(S(=O)(=O)c2cnc[nH]2)C1)N(CCc1ccccc1)Cc1ccccc1 (stereo unspecified) | > 30 µM (inactive) | –
42 | Cc1ccccc1CNc1nc(Nc2cccc(Cl)c2)nc2ccccc12 | 4.2 µM | –

Row | Compound | IC50 | inhibition (at 30 µM (top of the series))
43 | Cc1cccc(CNc2nc(Cl)nc3ccccc23)c1 | > 30 µM (inactive) | –
44 | COc1ccc(Nc2nc(NCc3ccccc3)c3ccccc3n2)cc1F | 0.9 µM | –
45 | Clc1cccc(Nc2nc(NCc3ccccc3Cl)c3ccccc3n2)c1 | 4.7 µM | –
46 | CC1(C)N(O)CC(c2cccs2)=[N+]1[O-] | > 30 µM (inactive) | –
47 | Fc1ccc(CNc2nc(Cl)nc3ccccc23)cc1 | > 30 µM (inactive) | –
48 | c1ccc(CNc2nc(N3CCOc4ccccc43)nc3ccccc23)cc1 | 0.6 µM | –
49 | Fc1ccccc1CNc1nc(Cl)nc2ccccc12 | > 30 µM (inactive) | –
50 | Clc1ccc(Nc2nc(Nc3cccc(Cl)c3)nc3ccccc23)cc1 | – | inactive
51 | COc1ccc(F)cc1Nc1nc(NCc2ccccc2)c2ccccc2n1 | 6.7 µM | –
52 | O=[N+]([O-])c1cccc(Nc2nc(NCc3ccccc3)c3ccccc3n2)c1 | 5.2 µM | –
53 | Clc1ccc(CNc2nc(Nc3cccc(Cl)c3)nc3ccccc23)cc1 | 2.8 µM | –
54 | Cc1ccc(Nc2nc(NCc3ccccc3)c3ccccc3n2)cc1F | 0.9 µM | –
55 | Cc1ccc(CNc2nc(Nc3cccc(Cl)c3)nc3ccccc23)cc1 | 1.4 µM | –
56 | COc1ccccc1CNc1nc(Nc2cccc(Cl)c2)nc2ccccc12 | 1.6 µM | –
57 | Clc1cccc2nc(NCc3ccccc3)nc(NCc3ccccc3)c12 | 2.2 µM | –
58 | Cc1ccc2c(NCc3ccccc3)nc(NCc3ccccc3)nc2c1 | 2.2 µM | –
59 | Cc1cc(F)cc(Nc2nc(NCc3ccccc3)c3ccccc3n2)c1 | 0.7 µM | –
60 | CN1CCN(S(=O)(=O)c2ccc(NC(=O)c3cccc(S(=O)(=O)N4CCCC4)c3)cc2)CC1 | > 30 µM (inactive) | –
61 | COc1ccc2nc(NCc3ccccc3)nc(NCc3ccccc3)c2c1 | 7.5 µM | –
62 | CC(C)Sc1oc(-c2ccco2)nc1S(=O)(=O)c1ccc(F)cc1 | 3 µM | –
63 | COc1ccc(Cl)cc1Nc1nc(NCc2ccccc2)c2ccccc2n1 | 1.1 µM | –

Row | Compound | IC50 | inhibition (at 30 µM (top of the series))
64 | Fc1ccc2nc(NCc3ccccc3)nc(NCc3ccccc3)c2c1 | 4.7 µM | –
65 | CCOC(=O)NC(NC(=O)OCC)C(=O)c1ccc(F)cc1 | > 30 µM (inactive) | –
66 | Fc1ccccc1CNc1nc(Nc2cccc(Cl)c2)nc2ccccc12 | 1.8 µM | –
67 | Cc1ccc(C2=[N+]([O-])C3(CCCCC/C3=N\O)N(O)C2(C)C)o1 (stereo unspecified) | > 30 µM (inactive) | –
68 | Clc1ccc(CNc2nc(Cl)nc3ccccc23)cc1 | > 30 µM (inactive) | –
69 | COc1ccc(CNc2nc(Cl)nc3ccccc23)cc1 | > 30 µM (inactive) | –
70 | c1ccc(CNc2nc(N3CCc4ccccc43)nc3ccccc23)cc1 | 2 µM | –
71 | COc1c(F)cccc1Nc1nc(NCc2ccccc2)c2ccccc2n1 | 1.7 µM | –
72 | CC(=O)Nc1ccc(NC(=O)c2ccccc2F)cc1 | > 30 µM (inactive) | –
73 | Clc1cccc(Nc2nc(NCc3cccc(Br)c3)c3ccccc3n2)c1 | 3.7 µM | –
74 | COc1ccc2c(NCc3ccccc3)nc(NCc3ccccc3)nc2c1 | 5.7 µM | –
75 | Clc1cccc(Nc2nc(NCc3ccccc3Br)c3ccccc3n2)c1 | 4 µM | –
76 | COc1cc2nc(NCc3ccccc3)nc(NCc3ccccc3)c2cc1OC | 4.4 µM | –
77 | Clc1ccc2nc(NCc3ccccc3)nc(NCc3ccccc3)c2c1 | 1.6 µM | –
78 | O=S(=O)(NC1CCCCC1)c1ccc(Br)cc1 | > 30 µM (inactive) | –
79 | CCN(CC)c1ccc2cc(-c3nc4ccccc4[nH]3)c(=O)oc2c1 | 1.4 µM | –
80 | Clc1cccc(CNc2nc(Cl)nc3ccccc23)c1 | > 30 µM (inactive) | –
81 | Cc1ccc(F)cc1Nc1nc(NCc2ccccc2)c2ccccc2n1 | 0.8 µM | –
